Among the data in ChEMBL document CHEMBL3994571, “Caffeoyl Triterpenoid Esters as Potential Anti-ischemic Stroke Agents from Celastrus orbiculatus” (J Nat Prod, 2016) are Activity and viability values, retold here.

Active and inactive are the calls of the source. No cut-off for these calls is given here.

Data set [1] has as its system SH-SY5Y. Put plainly: Neuroprotective activity against oxygen glucose deprivation-induced cell death in human SH-SY5Y cells assessed as increase in cell viability at 10 uM treated at beginning of 24 hrs reoxygenation period by MTT assay. It is filed as functional, cell-based. The essentials: (§1)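 SH-SY5Y cells seeded at 2 × 10⁴ cells/well. Medium replaced by glucose-free EBSS (pH 7.4), then 1 h hypoxia (85% N₂, 10% H₂, 5% CO₂, 37 °C). Reoxygenated under normal culture for 24 h, compound added at start of reoxygenation. MTT read at 490 nm, given as % of non-OGD control. Mean ± SEM from three independent experiments.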
A general note: Tetrazolium dyes change colour on reduction, which living cells bring about.

Data set [2] deals with SH-SY5Y. Put plainly: Neuroprotective activity in human SH-SY5Y cells assessed as reduction in oxygen glucose deprivation-induced morphological damage at 5 to 10 uM treated at beginning of 24 hrs reoxygenation period. It is filed as functional, cell-based. Put shortly:
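SH-SY5Y cells exposed to 1 h OGD in glucose-free EBSS (pH 7.4) under 85% N₂/10% H₂/5% CO₂ at 37 °C, then 24 h reoxygenation. Compound added after OGD at reoxygenation onset. Dendrite fragmentation and cell number assessed by morphological observation.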

Data set [3] has as its system SH-SY5Y. Briefly: Neuroprotective activity against oxygen glucose deprivation-induced cell death in human SH-SY5Y cells assessed as cell viability at 10 uM treated at beginning of 24 hrs reoxygenation period by MTT assay (reference value: 55.05 +/- 2.03%). The note with it: read-out: Activity. Format: functional. The essentials:
as §1

Data set [4] has as its system SH-SY5Y. Put plainly: Neuroprotective activity against oxygen glucose deprivation-induced cell death in human SH-SY5Y cells assessed as increase in cell viability treated at beginning of 24 hrs reoxygenation period by MTT assay. Format: functional, cell-based. Put shortly: as §1
Data set [5] relates to SH-SY5Y. Put plainly: Cytotoxicity against human SH-SY5Y cells at 1 to 10 uM after 24 hrs by MTT assay. It is filed as cell-based. The essentials: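 SH-SY5Y cells grown in 1:1 MEM/F12 with 10% FBS and penicillin/streptomycin at 37 °C, 5% CO₂. Seeded at 2 × 10⁴ cells/well. Normal cells without OGD exposed to compound. Viability by MTT: 3 h at 37 °C in dark, formazan dissolved in DMSO, absorbance at 490 nm.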

Data set [6] deals with Rattus norvegicus. Briefly: Neuroprotective activity against middle cerebral artery occlusion-induced Sprague-Dawley rat ischemic stroke model assessed as decrease in brain infarct volume at 10 mg/kg, iv dosed 2 hrs post onset of ischemia measured after 24 hrs of reperfusion by TTC staining based assay relative to control. It is filed as functional. The arrangement: scale not given: the % may be the effect or the level left. Put shortly: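 Male Sprague-Dawley rats, 230–280 g, under chloral hydrate (400 mg/kg i.p.). Left MCA occluded 2 h by 4-0 nylon filament, then reperfused; body temperature kept at 37.0 ± 0.5 °C. Edaravone as positive control. After 24 h reperfusion, 2 mm coronal sections stained with 1% TTC for 15 min, then fixed in 4% paraformaldehyde. White tissue scored as infarct. n = 11–14.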

Data set [7] deals with Rattus norvegicus. Briefly: Neuroprotective activity against middle cerebral artery occlusion-induced Sprague-Dawley rat ischemic stroke model assessed as reduction in neurological score at 10 mg/kg, iv dosed 2 hrs post onset of ischemia measured after 24 hrs of reperfusion […]. It is filed as functional, organism-based. The essentials: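 Male Sprague-Dawley rats, 230–280 g, given 2 h filament MCAO under chloral hydrate anaesthesia, then reperfused. Edaravone as positive control. After 24 h reperfusion, deficits rated by modified Neurological Severity Score on an 18-point scale (motor, visual, tactile); higher means worse. n = 11–14.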

Turning to `C[C@H]1C(=O)CC[C@@H]2[C@]1(C)CC[C@H]1[C@@]2(C)CC[C@@]2(C)[C@@H]3C[C@](C)(COC(=O)/C=C/c4ccc(O)c(O)c4)CC[C@]3(C)CC[C@]12C`, the outcome in the data set with SH-SY5Y [1], in the data set on SH-SY5Y [2] and with Rattus norvegicus [7] was Active. Further, the viability at 10 µM in the data set on SH-SY5Y [3] worked out at 115%. For the same compound, the results for the Activity entry with SH-SY5Y [4], in the data set on SH-SY5Y [5] and with Rattus norvegicus [6] were “Dose-dependent effect”, “Non-Toxic” and 14.2%, respectively.

For `C[C@H]1C(=O)CC[C@@H]2[C@]1(C)CC[C@H]1[C@@]2(C)CC[C@@]2(C)[C@@H]3C[C@](C)(COC(=O)/C=C/c4ccc(O)cc4)CC[C@]3(C)CC[C@]12C`, in the data set with SH-SY5Y [1], the result was inactive.
